Measurements taken from article PMC8367020 (Journal of the American Chemical Society, 2021).
Values joined by “and” are separate entries in the source; they are usually repeats but may differ in a detail not shown here. Equal values may be shown once. Read-outs that look alike come from different tables or passages of the source. Marks after values point to notes of the source that are not given here. Values belong to the compound of their own block, whether it stands above or below them.

Key:
GABA-AT [1] = molecular target: T1, GABA-AT (Sus scrofa, UniProt P80147); test: Reversible inhibition of GABA-AT; assay type: biochemical; settings: Ki = IC50/(1+[S]/Km)
[2] = system: aspartate aminotransferase (Asp-AT); settings: up to 4 mM; cited from earlier work
hOAT [3] = molecular target: T2, hOAT (Homo sapiens, UniProt P04181); test: Time-dependent inactivation kinetics of hOAT; assay type: biochemical
T2 sequence (P04181 26-439): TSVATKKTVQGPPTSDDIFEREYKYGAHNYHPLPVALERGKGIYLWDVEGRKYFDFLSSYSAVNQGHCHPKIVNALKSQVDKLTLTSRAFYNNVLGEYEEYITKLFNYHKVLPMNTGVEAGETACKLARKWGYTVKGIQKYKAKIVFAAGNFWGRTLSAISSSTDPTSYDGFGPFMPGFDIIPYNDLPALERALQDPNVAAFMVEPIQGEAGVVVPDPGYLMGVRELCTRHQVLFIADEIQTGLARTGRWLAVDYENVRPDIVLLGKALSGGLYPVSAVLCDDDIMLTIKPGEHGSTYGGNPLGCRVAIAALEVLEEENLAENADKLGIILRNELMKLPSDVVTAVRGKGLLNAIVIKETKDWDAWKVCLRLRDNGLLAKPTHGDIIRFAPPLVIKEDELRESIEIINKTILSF

[4] = system: human-derived HCC mouse model; settings: 0.1 and 1.0 mg/kg; po; cited from earlier work
hOAT [5] = molecular target: T2, hOAT; settings: cited from earlier work
hOAT [6] = molecular target: T2, hOAT; settings: cited from earlier work; remark: listed apart in the source
GABA-AT [7] = molecular target: T1, GABA-AT; settings: cited from earlier work
[8] = system: alanine aminotransferase (Ala-AT); settings: up to 4 mM; cited from earlier work
hOAT [9] = molecular target: T2, hOAT; settings: cited from earlier work; remark: listed apart in the source
hOAT [10] = molecular target: T2, hOAT; test: 48-hour time-dependent dialysis of inactivated hOAT; assay type: biochemical; settings: 48-hour dialysis against buffer with excess PLP and α-KG
hOAT [11] = molecular target: T2, hOAT; test: Partition ratio determination with hOAT; assay type: biochemical; settings: in the presence of α-KG, partition ratio = turnover number −1
[12] = system: alanine aminotransferase (Ala-AT); test: Inhibition of Ala-AT; assay type: biochemical; settings: at concentrations up to 10 mM
hOAT [13] = molecular target: T2, hOAT; test: Denaturing intact protein mass spectrometry of hOAT inactivated by 6; assay type: binding
Summary of the method: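 Intact hOAT fully inactivated by the test compound was analysed by denaturing intact-protein mass spectrometry, with untreated hOAT run alongside as a control. The added mass was read as the shift from the unmodified protein and compared with theoretical adduct masses.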

[14] = system: aspartate aminotransferase (Asp-AT); test: Inhibition of Asp-AT; assay type: biochemical; settings: at concentrations up to 10 mM
hOAT [15] = molecular target: T2, hOAT; test: Stopped-flow transient-state spectrophotometry of hOAT reacting with 6; assay type: biochemical
Summary of the method: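 Stopped-flow at 10 °C. hOAT (6.94 µM final) was mixed with the test compound (e.g. 1040 µM final; several concentrations). CCD absorbance at 250–800 nm over 0.0137–9843 s came from spliced, averaged short- and long-time datasets, deconvolved by SVD. The 420 nm traces were fitted to three exponentials, and first-phase kobs was fitted against concentration. Quinonoid accumulation assumed ε ~30 mM−1cm−1.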

[16] = hOAT inactivation, mean and standard error

T1 sequence (P80147 29-500): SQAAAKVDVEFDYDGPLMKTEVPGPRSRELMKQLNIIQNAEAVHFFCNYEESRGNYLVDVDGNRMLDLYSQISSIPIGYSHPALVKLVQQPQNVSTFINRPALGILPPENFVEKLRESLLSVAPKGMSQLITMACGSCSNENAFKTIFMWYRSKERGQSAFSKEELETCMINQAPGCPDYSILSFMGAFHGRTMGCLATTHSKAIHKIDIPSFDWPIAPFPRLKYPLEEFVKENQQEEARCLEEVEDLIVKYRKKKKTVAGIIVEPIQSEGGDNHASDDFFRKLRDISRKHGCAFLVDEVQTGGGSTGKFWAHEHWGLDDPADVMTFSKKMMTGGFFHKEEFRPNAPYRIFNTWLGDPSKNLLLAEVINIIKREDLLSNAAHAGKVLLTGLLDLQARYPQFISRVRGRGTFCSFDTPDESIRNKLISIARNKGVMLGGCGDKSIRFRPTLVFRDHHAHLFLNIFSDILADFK

SMILES: N[C@H]1C[C@@H](C(=O)O)CC1=C(C(F)(F)F)C(F)(F)F [Compound 1, (1S,3S)-3-amino-4-(hexafluoropropan-2-ylidenyl)cyclopentane-1-carboxylic acid]
Ki (GABA-AT [1]): 5.2 ± 0.6 mM
inhibition of Asp-AT [2]: no inhibition
kinact/KI (hOAT [3]; hOAT inactivation efficiency): 16.7 ± 6.7 M⁻¹ s⁻¹
Ki (hOAT [3]; [16]): 0.09 ± 0.03 mM
kinact (hOAT [3]; [16]): 0.09 ± 0.01 min⁻¹
serum AFP levels [4]: remarkably decreased
tumor growth [4]: inhibited tumor growth
Fluoride ion release (hOAT [5]): 79 ± 2^b eq.
Partition ratio (hOAT [6]): 12 ± 1^b
Ki (GABA-AT [7]; GABA-AT, weak reversible inhibition): 4.2 mM
inhibition of GABA-AT (in words) (GABA-AT [7]; preliminary screening): millimolar reversible inhibition
inhibition of Ala-AT [8]: no inhibition

SMILES: N[C@H]1C=C(C(=O)O)CCC1(F)F [Compound 2, (S)-3-amino-4,4-difluorocyclohex-1-enecarboxylic acid, reference compound]
improvement in inactivation efficiency (kinact/KI) against hOAT compared to 1 (hOAT [9]; versus compound 1): 23 fold

Ki (hOAT [3]): 4 ± 1 mM
SMILES: N[C@H]1C[C@@H](C(=O)O)CC1(F)F [Compound 4, (1R,4S)-4-amino-3,3-difluorocyclopentanecarboxylic acid]
Ki (hOAT [9]; hOAT inactivation): 7.8 mM

residual activity of hOAT after dialysis (hOAT [10]): unchanged
Partition ratio (hOAT [11]): 34 and 34 ± 0
inhibition of Ala-AT [12]: did not show noticeable inhibition
hOAT in apo-enzyme state (hOAT [13]; denaturing MS conditions at pH 2.5): approximately 84%
hOAT covalently modified (hOAT [13]; denaturing MS, hOAT fully inactivated by 6, mass increase 370.07 Da): ~ 16%
Ki (hOAT [3]): 0.06 ± 0.03 mM
kinact/KI (hOAT [3]): 21.7 M⁻¹ s⁻¹
improvement in inactivation efficiency (kinact/KI) (hOAT [3]; 6 versus 4, hOAT): 400 fold
inhibition of Asp-AT [14]: did not show noticeable inhibition
rate of quinonoid decay (hOAT [15]): 0.09 s⁻¹
rate of second external aldimine formation (bimolecular) (hOAT [15]; 420 nm): 6200 M⁻¹ s⁻¹
rate constant of final phase (hOAT [15]; external aldimine decay with increase at ~275 nm): 0.007 s⁻¹
rate of quinonoid species accumulation (hOAT [15]; ~560 nm): 0.4 s⁻¹
SMILES: N[C@H]1C=C(C(=O)O)CC1(F)F [Compound 6, (S)-3-amino-4,4-difluorocyclopent-1-enecarboxylic acid]
